In ChEMBL document CHEMBL1150220, “Additional cytotoxic polyacetylenes from the marine sponge Petrosia species” (2001):
≈ marks a conversion by molar mass, not a printed value.

Tests used:
Type in all cases: functional
[1] = tested on: SK-OV-3; test: Cytotoxicity against human SKOV3 cells; details: read-out: ED50 (the source's name)
[2] = tested on: Simian virus 40; test: Inhibition of SV40 DNA replication assessed as [alpha32P]dATP formation at 125 uM after 90 mins by agarose gel electrophoresis; details: Betapolyomavirus macacae, 1.5 h
Outline: (§1)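 Cell-free SV40 DNA replication in Tris creatine phosphate buffer (pH 7.7) with creatine kinase, 7 mM MgCl2, 0.5 mM DTT, 4 mM ATP, 200 µM UTP/GTP/CTP, 100 µM dATP/dGTP/dCTP, SV40 T-Ag, origin-containing pUC DNA and replication proteins. The [α-32P]dATP variant ran 90 min at 37 °C, was stopped with EDTA/SDS/tRNA, and DNA was resolved on 1.0% agarose (12-14 h, 2 V/cm) and autoradiographed.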

[3] = tested on: Simian virus 40; test: Inhibition of SV40 DNA replication assessed as [alpha32P]dATP formation at 500 uM after 90 mins by agarose gel electrophoresis; details: Betapolyomavirus macacae, 1.5 h; outline: as §1
[4] = tested on: XF498; test: Cytotoxicity against human XF498 cells; details: read-out: ED50 (the source's name)
[5] = tested on: HCT-15; test: Cytotoxicity against human HCT15 cells; details: read-out: ED50 (the source's name)
[6] = tested on: SK-MEL-2; test: Cytotoxicity against human SK-MEL-2 cells; details: read-out: ED50 (the source's name)
[7] = tested on: Simian virus 40; test: Inhibition of SV40 DNA replication assessed as [alpha32P]dATP formation at 250 uM after 90 mins by agarose gel electrophoresis; details: Betapolyomavirus macacae, 1.5 h; outline: as §1
[8] = tested on: A549; test: Cytotoxicity against human A549 cells; details: read-out: ED50 (the source's name)

Row | Structure (SMILES) | EC50 [1] | inhibition at 125 µM [2] | inhibition at 500 µM [3] | EC50 [4] | EC50 [5] | EC50 [6] | inhibition at 250 µM [7] | EC50 [8]
1 | C#C/C=C\CCCCCCCCCCCCCC/C=C\CCCC/C=C\CCCC(O)C#CC(O)C#CCCCCCC/C=C/[C@H](O)C#C (some centres not stated) [PETROTETRAYNTRIOL A] | 4.2 µg/mL (≈ 6.26 µM) | 63% | 100% | 18.5 µg/mL (≈ 27.6 µM) | 12.9 µg/mL (≈ 19.2 µM) | 3.9 µg/mL (≈ 5.81 µM) | 77% | > 30 µg/mL
2 | C#C/C=C\CCCCCCCCCCCCCCC(=O)CCCCC/C=C\CCCCC#CC(O)C#CCCCCCC/C=C/C(O)C#C (configuration not stated) [PETROTETRAYNDIOL D] | > 10 µg/mL | 66% | 100% | > 10 µg/mL | > 10 µg/mL | > 10 µg/mL | 80% | > 10 µg/mL
3 | C#C/C=C\CCCCCCCCCCCCCC/C=C\CCCC/C=C\CCCCc1cc(=O)cc(CCCCCC/C=C/C(O)C#C)o1 (configuration not stated) [PETROCORTYNE C] | 0.7 µg/mL (≈ 1.04 µM) | 89% | 100% | > 10 µg/mL | 7.5 µg/mL (≈ 11.2 µM) | 2.4 µg/mL (≈ 3.58 µM) | 100% | > 10 µg/mL
4 | C#C/C=C\CCCCCCCCCCCCCCC/C=C\CCCC/C=C\CCCCC#C[C@@H](O)C#CCCCCCC/C=C/[C@H](O)C#C | 2.2 µg/mL (≈ 3.29 µM) | 59% | 100% | 2.5 µg/mL (≈ 3.74 µM) | 1.7 µg/mL (≈ 2.54 µM) | 0.8 µg/mL (≈ 1.2 µM) | 86% | 11.3 µg/mL (≈ 16.9 µM)
5 | C#C/C=C\CCCCCCCCCCCCCC/C=C\CCC/C=C/C(O)CCCCC#C[C@H](O)C#CCCCCCC/C=C/[C@H](O)C#C (some centres not stated) | 1.9 µg/mL (≈ 2.83 µM) | 79% | 100% | 8 µg/mL (≈ 11.9 µM) | 5 µg/mL (≈ 7.45 µM) | 2.3 µg/mL (≈ 3.43 µM) | 94% | 26.3 µg/mL (≈ 39.2 µM)
6 | C#CCCCCCCCCCCCCCCCC/C=C\CCCC/C=C\CCCCC#C[C@@H](O)C#CCCCCCC/C=C/[C@H](O)C#C | 1.5 µg/mL (≈ 2.28 µM) | 40% | 100% | 5.8 µg/mL (≈ 8.83 µM) | 2.5 µg/mL (≈ 3.8 µM) | 1.5 µg/mL (≈ 2.28 µM) | 70% | > 10 µg/mL
7 | C#CCCCCCCCCCCCCCCCC/C=C\CCCC/C=C\CC/C=C/C#C[C@@H](O)C#CCCCCCC/C=C/[C@H](O)C#C [PETROTETRAYNDIOL E] | 1.7 µg/mL (≈ 2.6 µM) | 62% | 100% | 3.4 µg/mL (≈ 5.19 µM) | 1.8 µg/mL (≈ 2.75 µM) | 1.1 µg/mL (≈ 1.68 µM) | 83% | 24.5 µg/mL (≈ 37.4 µM)
8 | C#C/C=C\CCCCCCCCCCCCCC/C=C\CCCC/C=C\CCCCC#CC(=O)C#CCCCCCC/C=C/[C@H](O)C#C [PETROTETRAYNOL A] | 4.6 µg/mL (≈ 7.04 µM) | 76% | 100% | > 30 µg/mL | > 30 µg/mL | 5.2 µg/mL (≈ 7.96 µM) | 100% | > 30 µg/mL
9 | C#C/C=C\CCCCCCCCCCCCC/C=C\CCCC/C=C\CCCCC#C[C@@H](O)C#CCCCCCC/C=C/[C@H](O)C#C [NOR-3S,14S-PETROCORTYNE A] | 4.4 µg/mL (≈ 6.86 µM) | 12% | 70% | 6.1 µg/mL (≈ 9.52 µM) | 3.5 µg/mL (≈ 5.46 µM) | 3.8 µg/mL (≈ 5.93 µM) | 47% | 7.3 µg/mL (≈ 11.4 µM)
10 | C#C/C=C\CCCCCCCCCCCCCC/C=C\CCCC/C=C\CCCC/C=C\[C@@H](O)C#CCCCCCC/C=C/[C@H](O)C#C [PETROTRIYNDIOL A] | 0.8 µg/mL (≈ 1.22 µM) | 62% | 100% | 1.3 µg/mL (≈ 1.98 µM) | 0.8 µg/mL (≈ 1.22 µM) | 0.6 µg/mL (≈ 0.913 µM) | 90% | 1.8 µg/mL (≈ 2.74 µM)
11 | C#C/C=C\CCCCCCCCCCCCC/C=C/C(=O)CCCC/C=C\CCCCC#C[C@@H](O)C#CCCCCCC/C=C/[C@H](O)C#C [PETROTETRAYNDIOL C] | 4.2 µg/mL (≈ 6.28 µM) | 45% | 81% | – | 5.7 µg/mL (≈ 8.52 µM) | 4.1 µg/mL (≈ 6.13 µM) | 46% | > 10 µg/mL
